From ChEMBL document CHEMBL1629526, “4-[1-(Substituted aryl/alkyl carbonyl)-benzoimidazol-2-yl]-benzenesulfonic acids: synthesis, antimicrobial activity, QSAR studies, and antiviral evaluation” (Eur J Med Chem, 2010)
Values after ≈ are worked out from the molar mass of the structure shown.

What was measured:
Influenza A virus [1] = experiment: Antiviral activity against Influenza A H1N1 virus subtype infected in MDCK cells assessed as inhibition of virus induced cytopathicity after 2 to 4 days by MTS assay; assay type: functional, organism-based
Human respirovirus 3 = experiment: Antiviral activity against parainfluenza-3 virus infected in african green monkey Vero cells assessed as inhibition of virus induced cytopathicity after 2 to 4 days by MTS assay; assay type: functional, organism-based; conditions: Human respirovirus 3, Vero
MDCK = experiment: Cytotoxicity against MDCK cells assessed as cell viability by MTS assay; assay type: cell-based, Canis lupus familiaris; conditions: dog, mdck
Procedure, shortened: (§1)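 Uninfected cultures were run in parallel with the antiviral assays. Viability was read by colorimetric formazan MTS assay.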

[2] = Cytotoxicity against cat CRFK cells assessed as cell viability by MTS assay; assay type: cell-based, Felis catus; conditions: crfk; procedure, shortened: as §1
HeLa = experiment: Cytotoxicity against human HeLa cells assessed as cell viability by MTS assay; assay type: cell-based; conditions: hela; procedure, shortened: as §1
[3] = Cytotoxicity against african green monkey Vero cells assessed as altered cell morphology; assay type: cell-based; conditions: chlorocebus sabaeus
Procedure, shortened: (§2)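 Uninfected cell cultures run alongside the antiviral assays, exposed to serial compound dilutions and incubated at 37 °C for 2–4 days. Toxicity was scored microscopically and reported as the minimum cytotoxic concentration (MCC), the lowest concentration causing a detectable change in normal cell morphology.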

Candida albicans = experiment: Antimicrobial activity against Candida albicans after 48 hrs by tube dilution method; assay type: functional
Aspergillus niger = experiment: Antimicrobial activity against Aspergillus niger after 7 days by tube dilution method; assay type: functional; conditions: 168 h
Bacillus subtilis = experiment: Antimicrobial activity against Bacillus subtilis after 24 hrs by tube dilution method; assay type: functional
Procedure, shortened: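 Serial dilutions in double-strength nutrient broth (I.P.) with ciprofloxacin as reference, tube dilution, incubated 37 °C for 24 h. MIC is the lowest concentration that inhibited growth.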

[4] = test system: Vesicular stomatitis virus; experiment: Antiviral activity against Vesicular stomatitis virus infected in human HeLa cells assessed as inhibition of virus induced cytopathicity after 2 to 4 days by MTS assay; assay type: functional, organism-based
Feline coronavirus = experiment: Antiviral activity against Feline coronavirus infected in cat CRFK cells assessed as inhibition of virus induced cytopathicity after 2 to 4 days by MTS assay; assay type: functional, organism-based; conditions: Alphacoronavirus 1, CRFK
[5] = Cytotoxicity against MDCK cells assessed as altered cell morphology; assay type: cell-based, Canis lupus familiaris; conditions: dog; procedure, shortened: as §2
Felid alphaherpesvirus 1 = experiment: Antiviral activity against Feline herpesvirus 1 infected in cat CRFK cells assessed as inhibition of virus induced cytopathicity after 2 to 4 days by MTS assay; assay type: functional, organism-based; conditions: Felid alphaherpesvirus 1, CRFK
[6] = test system: Respiratory syncytial virus; experiment: Antiviral activity against Respiratory syncytial virus infected in human HeLa cells assessed as inhibition of virus induced cytopathicity by visual scoring of CPE; assay type: functional, organism-based
Influenza B virus [7] = experiment: Antiviral activity against Influenza B virus infected in MDCK cells assessed as inhibition of virus induced cytopathicity by visual scoring of CPE; assay type: functional, organism-based
Influenza A virus [8] = experiment: Antiviral activity against Influenza A H3N2 virus subtype infected in MDCK cells assessed as inhibition of virus induced cytopathicity by visual scoring of CPE; assay type: functional, organism-based
[9] = Cytotoxicity against human HeLa cells assessed as altered cell morphology; assay type: cell-based; procedure, shortened: as §2
Escherichia coli = experiment: Antimicrobial activity against Escherichia coli after 24 hrs by tube dilution method; assay type: functional
Punta Toro virus = experiment: Antiviral activity against Punta Toro virus infected in african green monkey Vero cells assessed as inhibition of virus induced cytopathicity after 2 to 4 days by MTS assay; assay type: functional, organism-based
Coxsackievirus B4 [10] = experiment: Antiviral activity against coxsackievirus B4 infected in human HeLa cells assessed as inhibition of virus induced cytopathicity by visual scoring of CPE; assay type: functional, organism-based; conditions: Enterovirus B
Sindbis virus = experiment: Antiviral activity against Sindbis virus infected in african green monkey Vero cells assessed as inhibition of virus induced cytopathicity after 2 to 4 days by MTS assay; assay type: functional, organism-based
Coxsackievirus B4 [11] = experiment: Antiviral activity against Coxsackie virus B4 infected in african green monkey Vero cells assessed as inhibition of virus induced cytopathicity after 2 to 4 days by MTS assay; assay type: functional, organism-based; conditions: Enterovirus B
Coxsackievirus B4 [12] = experiment: Antiviral activity against coxsackievirus B4 infected in human HeLa cells assessed as inhibition of virus induced cytopathicity after 2 to 4 days by MTS assay; assay type: functional, organism-based; conditions: Enterovirus B
Staphylococcus aureus = experiment: Antimicrobial activity against Staphylococcus aureus after 24 hrs by tube dilution method; assay type: functional
[13] = Cytotoxicity against human HEL cells assessed as altered cell morphology; assay type: cell-based; procedure, shortened: as §2
Influenza A virus [14] = experiment: Antiviral activity against Influenza A H1N1 virus subtype infected in MDCK cells assessed as inhibition of virus induced cytopathicity by visual scoring of CPE; assay type: functional, organism-based
Vaccinia virus = experiment: Antiviral activity against Vaccinia virus infected in HEL cells assessed as inhibition of virus induced cytopathicity after 2 to 4 days by MTS assay; assay type: functional, organism-based; conditions: Orthopoxvirus vaccinia
Influenza B virus [15] = experiment: Antiviral activity against Influenza B virus infected in MDCK cells assessed as inhibition of virus induced cytopathicity after 2 to 4 days by MTS assay; assay type: functional, organism-based
Human alphaherpesvirus 1 [16] = experiment: Antiviral activity against thymidine kinase deficient acyclovir-resistant Herpes simplex virus 1 KOS infected in HEL cells assessed as inhibition of virus induced cytopathicity after 2 to 4 days by MTS assay; assay type: functional, organism-based; conditions: Human alphaherpesvirus 1, KOS
[17] = test system: Vesicular stomatitis virus; experiment: Antiviral activity against Vesicular stomatitis virus infected in human HeLa cells assessed as inhibition of virus induced cytopathicity by visual scoring of CPE; assay type: functional, organism-based
[18] = test system: Mammalian orthoreovirus 1; experiment: Antiviral activity against Reovirus 1 virus infected in african green monkey Vero cells assessed as inhibition of virus induced cytopathicity after 2 to 4 days by MTS assay; assay type: functional, organism-based; conditions: Mammalian orthoreovirus 1, Vero
[19] = test system: Respiratory syncytial virus; experiment: Antiviral activity against Respiratory syncytial virus infected in human HeLa cells assessed as inhibition of virus induced cytopathicity after 2 to 4 days by MTS assay; assay type: functional, organism-based
Human alphaherpesvirus 1 [20] = experiment: Antiviral activity against Herpes simplex virus 1 KOS infected in HEL cells assessed as inhibition of virus induced cytopathicity after 2 to 4 days by MTS assay; assay type: functional, organism-based; conditions: Human alphaherpesvirus 1, KOS
[21] = test system: Vesicular stomatitis virus; experiment: Antiviral activity against Vesicular stomatitis virus infected in HEL cells assessed as inhibition of virus induced cytopathicity after 2 to 4 days by MTS assay; assay type: functional, organism-based
Influenza A virus [22] = experiment: Antiviral activity against Influenza A H3N2 virus subtype infected in MDCK cells assessed as inhibition of virus induced cytopathicity after 2 to 4 days by MTS assay; assay type: functional, organism-based
Human alphaherpesvirus 2 = experiment: Antiviral activity against Herpes simplex virus 2 G infected in HEL cells assessed as inhibition of virus induced cytopathicity after 2 to 4 days by MTS assay; assay type: functional, organism-based; conditions: Human alphaherpesvirus 2, strain G

SMILES	EC50 (Human respirovirus 3) [µg/mL]	CC50 (MDCK) [µg/mL]	CC50 [2] [µg/mL]	CC50 (HeLa) [µg/mL]	MCC [3] [µg/mL]	MFC (Candida albicans) [µg/mL]	MFC (Aspergillus niger) [µg/mL]	MBC (Bacillus subtilis) [µg/mL]	EC50 [4] [µg/mL]	EC50 (Feline coronavirus) [µg/mL]	MCC [5] [µg/mL]	EC50 (Felid alphaherpesvirus 1) [µg/mL]	EC50 [6] [µg/mL]	EC50 (Influenza A virus [8]) [µg/mL]	MCC [9] [µg/mL]	MBC (Escherichia coli) [µg/mL]	EC50 (Punta Toro virus) [µg/mL]	EC50 (Coxsackievirus B4 [10]) [µg/mL]	EC50 (Sindbis virus) [µg/mL]	EC50 (Coxsackievirus B4 [11]) [µg/mL]	also measured
Nc1ccccc1C(=O)n1c(-c2ccc(S(=O)(=O)O)cc2)nc2ccccc21	> 4	4.1 (≈ 10.4 µM)	11 (≈ 28 µM)	> 100	20	50 (≈ 127 µM)	> 50	> 50	> 20	> 4	≥ 4	> 4	> 20	> 4	≥ 20	1.56 (≈ 3.97 µM)	> 4	> 20	> 4	> 4	EC50 (Influenza A virus [1]): > 4 µg/mL; EC50 (Influenza B virus [7]): > 4 µg/mL; EC50 (Coxsackievirus B4 [12]): > 20 µg/mL; MBC (Staphylococcus aureus): 50 µg/mL (≈ 127 µM); MCC [13]: > 100 µg/mL; EC50 (Influenza A virus [14]): > 4 µg/mL; EC50 (Vaccinia virus): > 100 µg/mL; EC50 (Influenza B virus [15]): > 4 µg/mL; EC50 (Human alphaherpesvirus 1 [16]): > 100 µg/mL; EC50 [17]: > 20 µg/mL; EC50 [18]: > 4 µg/mL; EC50 [19]: > 20 µg/mL; EC50 (Human alphaherpesvirus 1 [20]): > 100 µg/mL; EC50 [21]: > 100 µg/mL; EC50 (Influenza A virus [22]): > 4 µg/mL; EC50 (Human alphaherpesvirus 2): > 100 µg/mL
C=CC(=O)n1c(-c2ccc(S(=O)(=O)O)cc2)nc2ccccc21	> 100	14.1 (≈ 42.9 µM)	> 82	> 100	> 100	> 50	> 50	12.5 (≈ 38.1 µM)	> 100	> 20	≥ 0.8	> 20	> 100	> 0.8	> 100	1.56 (≈ 4.75 µM)	> 100	> 100	> 100	> 100	EC50 (Influenza A virus [1]): > 0.8 µg/mL; EC50 (Coxsackievirus B4 [12]): > 100 µg/mL; MBC (Staphylococcus aureus): 6.25 µg/mL (≈ 19 µM); MCC [13]: 100 µg/mL; EC50 (Influenza A virus [14]): > 0.8 µg/mL; EC50 (Vaccinia virus): > 20 µg/mL; EC50 (Human alphaherpesvirus 1 [16]): > 20 µg/mL; EC50 [17]: > 100 µg/mL; EC50 [18]: > 100 µg/mL; EC50 [19]: > 100 µg/mL; EC50 (Human alphaherpesvirus 1 [20]): > 20 µg/mL; EC50 [21]: > 20 µg/mL; EC50 (Influenza A virus [22]): > 0.8 µg/mL; EC50 (Human alphaherpesvirus 2): > 20 µg/mL
O=C(c1ccccc1)n1c(-c2ccc(S(=O)(=O)O)cc2)nc2ccccc21	> 100	> 100	> 100	> 100	> 100	50 (≈ 132 µM)	> 50	> 50	> 100	> 100	> 100	> 100	> 100	> 100	> 100	1.56 (≈ 4.12 µM)	> 100	> 100	> 100	> 100	EC50 (Influenza B virus [7]): > 100 µg/mL; EC50 (Coxsackievirus B4 [12]): > 100 µg/mL; MBC (Staphylococcus aureus): 12.5 µg/mL (≈ 33 µM); MCC [13]: > 100 µg/mL; EC50 (Vaccinia virus): > 100 µg/mL; EC50 (Influenza B virus [15]): > 100 µg/mL; EC50 (Human alphaherpesvirus 1 [16]): > 100 µg/mL; EC50 [17]: > 100 µg/mL; EC50 [18]: > 100 µg/mL; EC50 [19]: > 100 µg/mL; EC50 (Human alphaherpesvirus 1 [20]): > 100 µg/mL; EC50 [21]: > 100 µg/mL; EC50 (Influenza A virus [22]): > 100 µg/mL; EC50 (Human alphaherpesvirus 2): > 100 µg/mL
